According to ChEMBL document CHEMBL1154181 (J Med Chem, 2009):

Experiments:
[1] = system: Mus musculus; assay: Ratio of morphine ED50 to compound ED50 for antinociceptive activity against thermal nociception in po dosed CD1 mouse; type: functional
Method in brief: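 Compound and morphine were dosed po in male CD-1 mice. Hot plate was held at 48.5 ± 0.1 °C, scored as paw lick, jerk or jump, with a 60 s cutoff, read at 15–90 min. Tail flick used radiant heat with a 15 s cutoff. Baseline was the mean of three readings. Peak-time %MPE was made quantal, and ED50 came from at least four groups of six mice.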

[2] = molecular target: T1, Alpha-1A adrenergic receptor (Rattus norvegicus) (UniProt P43140); assay: Inhibition of [3H]prazosin binding to adrenergic alpha1A receptor in Wistar rat submaxillary gland at 10 uM after 60 mins
T1 sequence (whole entry): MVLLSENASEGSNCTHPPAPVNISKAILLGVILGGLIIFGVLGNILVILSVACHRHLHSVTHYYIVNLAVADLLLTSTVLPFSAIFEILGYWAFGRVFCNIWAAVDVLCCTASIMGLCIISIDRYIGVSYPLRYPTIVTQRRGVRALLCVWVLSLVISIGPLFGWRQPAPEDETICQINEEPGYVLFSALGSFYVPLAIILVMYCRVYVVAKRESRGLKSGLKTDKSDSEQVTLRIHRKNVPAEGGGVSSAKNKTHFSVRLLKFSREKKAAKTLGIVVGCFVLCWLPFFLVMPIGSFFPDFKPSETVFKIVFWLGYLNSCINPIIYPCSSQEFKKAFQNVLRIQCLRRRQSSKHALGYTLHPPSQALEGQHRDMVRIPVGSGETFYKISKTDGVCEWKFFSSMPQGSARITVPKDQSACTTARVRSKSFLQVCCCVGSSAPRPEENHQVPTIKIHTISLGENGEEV
Method in brief: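 Wistar rat submaxillary gland membranes with 0.25 nM [3H]-prazosin. Nonspecific binding defined by 10 μM phentolamine. Buffer 50 mM Tris-HCl pH 7.4, 0.5 mM EDTA. Incubated 60 min at 25 °C, then filtered and counted. Duplicate; 1% DMSO final.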

SMILES: C=Cc1c(C)nn(CCCN2CCN(c3ccc(C)cc3)CC2)c(=O)c1N
- Ratio ED50 [1]: 4
- Emax [2]: 101%
